From ChEMBL document CHEMBL1765010, “Reversible competitive α-ketoheterocycle inhibitors of fatty acid amide hydrolase containing additional conformational constraints in the acyl side chain: orally active, long-acting analgesics” (J Med Chem, 2011)
The source made the active and inactive calls. The calls are words filed in the database; no cut-off is given here.

Tests used:
Mus musculus [1] = assay: Toxicity in C57BL/6 mouse assessed as hypothermia at 50 mg/kg, po; assay type: organism-based; parameters: dose 50 mg/kg, route oral; conditions: in vivo
[2] = molecular target: T1, Fatty-acid amide hydrolase 1 (Homo sapiens) (UniProt O00519); assay: Competitive inhibition of full-length human FAAH expressed in COS-7 cells by Lineweaver-Burk analysis; assay type: cell-based
T1 sequence (whole entry): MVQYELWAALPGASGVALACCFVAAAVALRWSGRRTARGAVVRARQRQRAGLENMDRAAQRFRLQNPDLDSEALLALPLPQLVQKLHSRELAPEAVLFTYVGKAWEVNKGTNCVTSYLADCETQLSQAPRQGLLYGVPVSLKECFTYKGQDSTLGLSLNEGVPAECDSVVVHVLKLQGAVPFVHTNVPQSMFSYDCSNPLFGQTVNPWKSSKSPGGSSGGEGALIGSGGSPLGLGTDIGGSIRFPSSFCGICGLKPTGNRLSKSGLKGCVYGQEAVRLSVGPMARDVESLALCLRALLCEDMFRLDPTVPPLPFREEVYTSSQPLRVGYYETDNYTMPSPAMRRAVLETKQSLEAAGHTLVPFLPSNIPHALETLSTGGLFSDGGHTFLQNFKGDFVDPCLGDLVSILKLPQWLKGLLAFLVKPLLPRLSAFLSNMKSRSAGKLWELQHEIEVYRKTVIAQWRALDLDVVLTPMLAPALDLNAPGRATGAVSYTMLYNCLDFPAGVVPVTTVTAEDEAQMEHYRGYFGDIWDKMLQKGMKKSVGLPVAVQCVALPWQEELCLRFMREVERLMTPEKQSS
Outline: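 Solubilized membrane lysate of COS-7 cells transiently transfected with full-length human FAAH cDNA. Aliquots quenched in 0.1 N HCl at three times; oleamide/oleic acid extracted into EtOAc and separated by TLC. Initial rates (≤10–20% conversion) analysed by Lineweaver–Burk plot.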

Mus musculus [3] = assay: Inhibition of FAAH in C57Bl/6J mouse brain assessed as increase of anandamide level at 50 mg/kg, po after 1 hr relative to control; assay type: functional
Outline: (§1)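 Male C57Bl/6J mice (<6 months, 20–28 g) given compound orally as a PEG300 solution at 10, 25 or 50 mg/kg, with 3 mice per group in the 50 mg/kg p.o. comparison; brains collected 1 h post-dose. Lipids extracted in CHCl3:MeOH:Tris pH 8.0 with deuterated internal standards, then measured by C18 LC-ESI-MS/MS relative to vehicle-treated mice.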

Mus musculus [4] = assay: Inhibition of FAAH in C57Bl/6J mouse brain assessed as increase of N-palmitoyl ethanolamine level at 10 to 50 mg/kg, po after 1 hr relative to control; assay type: functional; conditions: dose mg/kg 10-50; outline: as §1
Mus musculus [5] = assay: Toxicity in C57BL/6 mouse assessed as hypomotility at 50 mg/kg, po; assay type: organism-based; parameters: dose 50 mg/kg, route oral; conditions: in vivo
Mus musculus [6] = assay: Inhibition of FAAH in C57Bl/6J mouse liver assessed as increase of 2-arachidonoylglycerol level at 30 mg/kg, ip after 1 hr relative to control; assay type: functional; conditions: route intraperitoneal
Mus musculus [7] = assay: Inhibition of FAAH in C57Bl/6J mouse liver assessed as increase of anandamide level at 30 mg/kg, ip after 1 hr relative to control; assay type: functional; conditions: route intraperitoneal
Mus musculus [8] = assay: Analgesic activity in C57BL/6 mouse chronic constriction injury model assessed as reversal of acetone-induced cold allodynia at 50 mg/kg, po measured up to 9 hrs; assay type: functional, organism-based; parameters: dose 50 mg/kg
Outline: (§2)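 Male C57BL/6 mice with sciatic nerve chronic constriction injury (two silk ligatures, isoflurane anesthesia), tested from 10 days post-surgery after 2 days of apparatus habituation. Single oral dose in PEG300 or vehicle. Blinded observer tested ipsilateral and contralateral paws at 1, 3, 6 and 9 h: von Frey up-down method (0.16–6.0 g filaments, 5 stimuli each) and acetone-induced cold response. n = 9–10; mean ± SEM.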

Mus musculus [9] = assay: Analgesic activity in C57BL/6 mouse chronic constriction injury model assessed as reversal of paws ipsilateral to CCI surgery at 50 mg/kg, po measured up to 9 hrs; assay type: functional, organism-based; parameters: dose 50 mg/kg; outline: as §2
Mus musculus [10] = assay: Inhibition of FAAH in C57Bl/6J mouse brain assessed as increase of anandamide level at 10 mg/kg, po; assay type: functional; parameters: scale not given: the % may be the effect or the level left; outline: as §1
Mus musculus [11] = assay: Inhibition of FAAH in C57Bl/6J mouse brain assessed as increase of N-palmitoyl ethanolamine level at 30 mg/kg, ip after 1 hr relative to control; assay type: functional; conditions: route intraperitoneal
Outline: (§3)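 Male C57Bl/6J mice (<6 months, 20–28 g) dosed i.p. at 30 mg/kg in 18:1:1 saline:ethanol:emulphor emulsion; brains taken 1 h later. One mouse in the initial screen, 3 per group in the follow-up. Brain homogenized in CHCl3:MeOH:Tris pH 8.0 with deuterated lipid standards; organic extract quantified by reverse-phase C18 LC-ESI-MS/MS against vehicle controls.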

Mus musculus [12] = assay: Inhibition of FAAH in C57Bl/6J mouse brain assessed as increase of N-palmitoyl ethanolamine level at 50 mg/kg, po; assay type: functional, organism-based; parameters: dose 50 mg/kg; conditions: TDE = time-dependent effect
Outline: (§4)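 Male C57Bl/6J mice (<6 months, 20–28 g) given a single oral dose as a PEG300 solution. Brains were homogenized in CHCl3:MeOH:Tris pH 8.0 containing deuterated internal standards. The organic extract was analysed by reverse-phase C18 LC–ESI triple-quadrupole MS for anandamide, PEA, OEA and 2-AG. Dose series (10, 25, 50 mg/kg) was sampled at 1 h; the 50 mg/kg time course ran to 9 h. Three mice per group in the i.p./p.o. comparison.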

Mus musculus [13] = assay: Inhibition of FAAH in C57Bl/6J mouse liver assessed as increase of N-palmitoyl ethanolamine level at 30 mg/kg, ip after 1 hr relative to control; assay type: functional; conditions: route intraperitoneal
Mus musculus [14] = assay: Inhibition of FAAH in C57Bl/6J mouse brain assessed as increase of anandamide level at 10 to 50 mg/kg, po after up to 9 hrs; assay type: functional, organism-based; outline: as §4
Mus musculus [15] = assay: Inhibition of FAAH in C57Bl/6J mouse brain assessed as increase of anandamide level at 25 to 50 mg/kg, po after 1 hr relative to control; assay type: functional; conditions: dose mg/kg 25-50; outline: as §1
Mus musculus [16] = assay: Inhibition of FAAH in C57Bl/6J mouse brain assessed as increase of 2-arachidonoylglycerol level at 30 mg/kg, ip after 1 hr relative to control; assay type: functional; conditions: route intraperitoneal; outline: as §3
Mus musculus [17] = assay: Inhibition of FAAH in C57Bl/6J mouse brain assessed as increase of 2-arachidonoylglycerol level at 50 mg/kg, po; assay type: functional, organism-based; parameters: dose 50 mg/kg; conditions: TDE = time-dependent effect; outline: as §4
Mus musculus [18] = assay: Inhibition of FAAH in po dosed C57Bl/6J mouse brain assessed as increase of 2-arachidonoylglycerol level after 1 hr relative to control; assay type: functional, organism-based; outline: as §4
Mus musculus [19] = assay: Inhibition of FAAH in C57Bl/6J mouse brain assessed as increase of arachidonic acid level at 30 mg/kg, ip after 1 hr relative to control; assay type: functional; conditions: route intraperitoneal; outline: as §3
Mus musculus [20] = assay: Analgesic activity in C57BL/6 mouse chronic constriction injury model assessed as reversal of von Frey filament-induced mechanical allodynia at 50 mg/kg, po measured up to 6 hrs; assay type: functional, organism-based; parameters: dose 50 mg/kg; outline: as §2
Mus musculus [21] = assay: Inhibition of FAAH in po dosed C57Bl/6J mouse brain assessed as increase of N-palmitoyl ethanolamine level after 1 hr relative to control; assay type: functional, organism-based; conditions: in the assay text read “anandamide” for “N-palmitoyl ethanolamine”; outline: as §4

O=C(c1ncc(-c2ccccn2)o1)[C@H]1CCc2cc(Oc3ccccc3)ccc2C1
Activity (Mus musculus [1]): Non-toxic | inhibition [2]: Active | fold change (FC) (Mus musculus [3]): 13 | fold change (FC) (Mus musculus [4]): 5.5 | Activity (Mus musculus [5]): Non-toxic | fold change (FC) (Mus musculus [6]): 0.8 | fold change (FC) (Mus musculus [7]): 6 | Activity (Mus musculus [8]): Active | Activity (Mus musculus [9]): Active | Activity (Mus musculus [10]): >90% | fold change (FC) (Mus musculus [11]): 7.2 | Activity (Mus musculus [12]): tde | fold change (FC) (Mus musculus [13]): 3.6 | Activity (Mus musculus [14]): Active | fold change (FC) (Mus musculus [15]): 12 | fold change (FC) (Mus musculus [16]): 0.9 | Activity (Mus musculus [17]): tde | Activity (Mus musculus [18]): Dose-dependent effect | fold change (FC) (Mus musculus [19]): 0.8 | Activity (Mus musculus [20]): Active | Activity (Mus musculus [21]): Dose-dependent effect
